# Measurements reported in the RNAGym collection of RNA variant scans (doi:10.1126/science.aae0568).
# Fewer inactive variants are shown than the library holds.
# B1: tRNA (parent)
# chain: GUUCCGUUGGCGUAAUGGUAACGCGUCUCCCUCCUAAGGAGAAGACUGCGGGUUCGAGUCCCGUACGGAACG
# Variants of: B1
# Assay: yeast fitness relative to wild type (ratio to wild type); higher = fitter; tRNA-Arg(CCU), competitive growth, 37 C, YPD
# Procedure, shortened: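 Changes in genotype frequencies gave Darwinian fitness relative to wild type. Frequencies were read by 100-nucleotide paired-end sequencing of gene amplicons before and after pooled Saccharomyces cerevisiae strains, carrying tRNA-Arg(CCU) gene variants at the native locus, were competed in YPD at 37°C for 24 hours in six replicates. A genotype was kept only with ≥ 100 starting reads, and estimates < 0.5 were set to 0.5.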
row,Variant,yeast fitness
1,U2A C61U,0.768
2,U2A U3G C34U,≤ 0.5
3,U2C C24G C33G U53C C55U A70G,≤ 0.5
4,U2C G6C C11G A15C G25C C27G C30G G38C,≤ 0.5
5,U2C G12A G18C C33U,0.561
6,U2A C55A A69U,≤ 0.5
7,U2C A14U G18C C33G G52A,≤ 0.5
8,U2A G10A A20U C22G G44C C61G,0.502
9,U2C C11A,≤ 0.5
10,U2C G10C C24A C31U A36C A43C C55A,0.546
11,U2C C4U C46U G50U C55U,≤ 0.5
12,U2A C46U A65G,0.592
13,U2A U3C G18C C29G U54A,≤ 0.5
14,U2C G12A A36U C62G,≤ 0.5
15,U2C A37U U53A,0.727
16,U2A G52A C61A,≤ 0.5
17,U2A U47A,0.851
18,U2A G48A,0.978
19,U2A U8A A42U G52C,≤ 0.5
20,U2A U16G A69C,0.85
21,U2C C4U A36G G44C,0.615
22,U2C G18A G25A C66U,≤ 0.5
23,U2C C5U U54C,≤ 0.5
24,U2A G12C C34G A65U,≤ 0.5

row,Variant,yeast fitness
1,U2A G41C G50C C62G C66G,≤ 0.5
2,U2C C33U A42G G44C,≤ 0.5
3,U2C A15U A20U A69U,≤ 0.5
4,U2C C33U C61G,≤ 0.5
5,U2A U19A A20C U26A A43G,≤ 0.5
6,U2A U16A G56C A57G,≤ 0.5
7,U2A G9C A14C C34U C60G,0.551
8,U2A U16C C30A G56A G68C,0.541
9,U2A U7A U54A,≤ 0.5
10,U2C C11A C22G G41A A43C G51C,≤ 0.5
11,U2C C4A C34A A43G G52C C60G A65G,≤ 0.5
12,U2A C55A,0.714
13,U2A C55U,0.661
14,U2C C24G U26A C31G,0.639
15,U2A U8C,1.01
16,U2A U8A,0.811
17,U2C C5A C29G G48A A69U,≤ 0.5
18,U2C C11G C22G,≤ 0.5
19,U2A G25C A70G,0.568
20,U2A U3G C11A G12A U16C C22G C62U,≤ 0.5
21,U2A U3C C4U C61A G67C,0.59
22,U2C C27U C46U G48A,0.636
23,U2C C24U A70C,0.708
24,U2C C29U C66G G68A,≤ 0.5

row,Variant,yeast fitness
1,U2A U19G A70U,0.68
2,U2C A40C A42U C49G C66G,≤ 0.5
3,U2C G17A A37C,0.791
4,U2A G9A G23A C29G,≤ 0.5
5,U2C C5A,0.845
6,U2A G9A A20C C24U,≤ 0.5
7,U2C A43G A57C A65U,≤ 0.5
8,U2C A15U C30G C55U,0.666
9,U2A G6A C11U C31G A69U,≤ 0.5
10,U2C A57G C66G,≤ 0.5
11,U2C A14U U47A C61G A70G,≤ 0.5
12,U2A G50C C55G C62G,≤ 0.5
13,U2C C24U C29U C30A,0.59
14,U2C A20U U28A,≤ 0.5
15,U2C G6A G23A C27U A45C C60A,0.605
16,U2A G6A,0.775
17,U2A U19G A20U U64C,≤ 0.5
18,U2A G39C A70G,≤ 0.5
19,U2C C11U G68A,0.544
20,U2C C24A C66U,0.61
21,U2C C24U G44C,≤ 0.5
22,U2C A37G C49G A57U G68C A70G,≤ 0.5
23,U2C C27U,0.881
24,U2C C27G,0.748

row,Variant,yeast fitness
1,U2C C11A C34G G51A,≤ 0.5
2,U2A U3C G18C A69U,≤ 0.5
3,U2C C30U C33U,0.512
4,U2C A70G,0.945
5,U2A G9C U13A A15G C33A A37U G50C C61U,0.58
6,U2C A57U G67C,0.562
7,U2C C24G A42U G67A,≤ 0.5
8,U2A G9A C33A G68A,≤ 0.5
9,U2C C11U U59A,0.586
10,U2C C4U G25C C29U G68A,≤ 0.5
11,U2C C49U,0.808
12,U2C G6A C61G,≤ 0.5
13,U2A U16A C55G C60A,≤ 0.5
14,U2C G6C G25A A36C,≤ 0.5
15,U2C C4A G18C G63A,0.633
16,U2A G23A C29G,0.666
17,U2C G18A G25A,0.599
18,U2A C46U,1.06
19,U2C G10C C11U C34A A37C C60A G67C,0.7
20,U2C C11U G12A A15G,≤ 0.5
21,U2C G12A A15G A43U C62G,≤ 0.5
22,U2C C29A C34G A43U G52A,0.682
23,U2A G6C A37U,≤ 0.5
24,U2C C24A C49A,≤ 0.5

row,Variant,yeast fitness
1,U2A U7A,0.666
2,U2C A14U A15G C30U C34U G51C C55U,0.596
3,U2A C49U,0.981
4,U2C C5A C24A,≤ 0.5
5,U2C C33U A42C U64C A70G,≤ 0.5
6,U2C C4U C33A G41C C60U A65U A69U,≤ 0.5
7,U2C C4U A37C G48A C60G A65U,≤ 0.5
8,U2C A14G U47G,0.593
9,U2A U3A U7A A57G,≤ 0.5
10,U2A G41A,0.773
11,U2C C22U A69C,0.511
12,U2C C27U A43G,0.593
13,U2C C4U C62U,0.698
14,U2C A65C,0.86
15,U2A G6A U16C U28A G50A,≤ 0.5
16,U2C C4U U47A,0.525
17,U2C A36U A65C,≤ 0.5
18,U2A G67U,0.824
19,U2A U19G A65U,0.644
20,U2A U28C,0.835
21,U2C A20U,0.91
22,U2C A65G G68A A69C,0.563
23,U2C A14C U35C,≤ 0.5
24,U2A U13G U28A A36U G56A C62G U64G,≤ 0.5

row,Variant,yeast fitness
1,U2A G9A C49A,≤ 0.5
2,U2C A15C C60A,≤ 0.5
3,U2C C5U A40U G50A,≤ 0.5
4,U2C A20U C62U,0.571
5,U2A U26C C33G A42C C49G G58C C62G,≤ 0.5
6,U2C C24U,0.952
7,U2C C24A,0.574
8,U2C C4U A70C,0.733
9,U2A G9C G50A U64A,≤ 0.5
10,U2C G12C A40C,≤ 0.5
11,U2A U16G C66G G68C,≤ 0.5
12,U2A U64C,0.938
13,U2C C11A G41C C61A,≤ 0.5
14,U2C C27A C60G,≤ 0.5
15,U2A G10A G17C U35C C55G,≤ 0.5
16,U2C C55G G56C A69U,≤ 0.5
17,U2A U7G A42G A45U G52A U64C A69U,≤ 0.5
18,U2A G12A A21C,0.515
19,U2A U16G C66A,0.625
20,U2A U13A A20C G44C C66U,≤ 0.5
21,U2C A43U G44C,≤ 0.5
22,U2C C27U A43G G56A,≤ 0.5
23,U2C C24A C33A C46U,≤ 0.5
24,U2C C29U A37G A65G,≤ 0.5

row,Variant,yeast fitness
1,U2C A14G G18A C33U C34U G39C,≤ 0.5
2,U2A U16G A43C U54G,≤ 0.5
3,U2C A40C C66A,≤ 0.5
4,U2A U7A A15U G56A,≤ 0.5
5,U2A G6A U28G,≤ 0.5
6,U2C C27G U28A C61U,≤ 0.5
7,U2A U19A A20C G25A U26A,≤ 0.5
8,U2C C11G A37G G51C A57G,0.632
9,U2C C61U A65G,0.711
10,U2C A40U,1.05
11,U2C A14G C31G G58A,≤ 0.5
12,U2C C4A U8C G18C U35C G63A,≤ 0.5
13,U2A G41C G50C,≤ 0.5
14,U2A G38C G44C A69U,≤ 0.5
15,U2A U7C G41A A42C G50C A70G,≤ 0.5
16,U2A U28A A37C C66U,≤ 0.5
17,U2C A43G,0.887
18,U2C A14C U19A,0.595
19,U2A U53G,≤ 0.5
20,U2C C11A C22G U54C G56A,≤ 0.5
21,U2C C30A U47C A65C C66G,≤ 0.5
22,U2C G10C A40C G52C G67A,≤ 0.5
23,U2C G6A C31U C49U,0.641
